# Measured values: ChEMBL document CHEMBL3232844, “Synthesis and structure activity relationships of schweinfurthin indoles” (2014)
# Legend:
# Type in all cases: functional
# [1] = tested on: CCRF-CEM; experiment: Cytotoxicity against human CCRF-CEM cells
# [2] = Cytotoxicity against human OVCAR3 cells
# Method in brief: (§1)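 Tested in a 60-cell-line human tumor panel screen; the read-out is growth inhibition, reported as GI50 for each cell line.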
# [3] = tested on: K562; experiment: Cytotoxicity against human K562 cells; method in brief: as §1
# [4] = tested on: SK-OV-3; experiment: Cytotoxicity against human SKOV3 cells; method in brief: as §1
# [5] = tested on: MCF7; experiment: Cytotoxicity against human MCF7 cells; method in brief: as §1
# [6] = tested on: SR; experiment: Cytotoxicity against human SR cells
# Method in brief: (§2)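 Cell line run as part of the 60-cell-line screening panel; growth inhibition was reported as a GI50 for each line.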
# [7] = tested on: RXF 393; experiment: Cytotoxicity against human RXF393 cells; method in brief: as §1
# [8] = tested on: SK-MEL-2; experiment: Cytotoxicity against human SK-MEL-2 cells; method in brief: as §1
# [9] = tested on: BT-549; experiment: Cytotoxicity against human BT549 cells; method in brief: as §1
# [10] = tested on: MDA-MB-231; experiment: Cytotoxicity against human MDA-MB-231 cells; method in brief: as §1
# [11] = tested on: NCI-H226; experiment: Cytotoxicity against human NCI-H226 cells; method in brief: as §1
# [12] = tested on: T47D; experiment: Cytotoxicity against human T47D cells; method in brief: as §2
# [13] = tested on: MOLT-4; experiment: Cytotoxicity against human MOLT4 cells; method in brief: as §1
# [14] = Cytotoxicity against human OVCAR8 cells; method in brief: as §1
# [15] = Cytotoxicity against human EKVX cells; method in brief: as §1
# [16] = Cytotoxicity against human OVCAR5 cells; method in brief: as §1
# [17] = Cytotoxicity against human NCI-ADR-RES cells; method in brief: as §1
# [18] = tested on: NCI-H460; experiment: Cytotoxicity against human NCI-H460 cells; method in brief: as §1
# [19] = tested on: HL-60(TB); experiment: Cytotoxicity against human HL-60(TB) cells
# Method in brief: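 Tested within the NCI 60-cell-line screen, with GI50 as the read-out. Values are the average of two independent experiments. The lowest concentration tested was 10 nM.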
# [20] = tested on: HT-29; experiment: Cytotoxicity against human HT-29 cells; method in brief: as §1
# [21] = tested on: NCI-H23; experiment: Cytotoxicity against human NCI-H23 cells; method in brief: as §1
# [22] = Cytotoxicity against human UO31 cells; method in brief: as §2
# [23] = tested on: NCI-H322M; experiment: Cytotoxicity against human NCI-H322M cells; method in brief: as §1
# [24] = tested on: PC-3; experiment: Cytotoxicity against human PC3 cells; method in brief: as §1
# [25] = tested on: A498; experiment: Cytotoxicity against human A498 cells; method in brief: as §1
# [26] = tested on: SF-295; experiment: Cytotoxicity against human SF295 cells; method in brief: as §1
# [27] = tested on: 786-0; experiment: Cytotoxicity against human 786-0 cells; method in brief: as §1
# [28] = tested on: SF-539; experiment: Cytotoxicity against human SF539 cells; method in brief: as §1
# [29] = tested on: U-251; experiment: Cytotoxicity against human U251 cells; method in brief: as §2
# [30] = tested on: SF-268; experiment: Cytotoxicity against human SF268 cells; method in brief: as §1
# [31] = tested on: ACHN; experiment: Cytotoxicity against human ACHN cells; method in brief: as §1
# [32] = Cytotoxicity against human UACC257 cells; method in brief: as §2
# [33] = tested on: SNB-75; experiment: Cytotoxicity against human SNB75 cells; method in brief: as §2
# [34] = tested on: HCC 2998; experiment: Cytotoxicity against human HCC2998 cells; method in brief: as §1
# [35] = tested on: MDA-MB-468; experiment: Cytotoxicity against human MDA-MB-468 cells; method in brief: as §1
# [36] = tested on: SK-MEL-5; experiment: Cytotoxicity against human SK-MEL-5 cells; method in brief: as §1
# [37] = tested on: SNB-19; experiment: Cytotoxicity against human SNB19 cells; method in brief: as §1
# [38] = tested on: MDA-MB-435; experiment: Cytotoxicity against human MDA-MB-435 cells; method in brief: as §1
# [39] = Cytotoxicity against human UACC62 cells; method in brief: as §2
# [40] = tested on: DU-145; experiment: Cytotoxicity against human DU145 cells; method in brief: as §1
# [41] = tested on: SN12C; experiment: Cytotoxicity against human SN12C cells; method in brief: as §1
# [42] = tested on: M14; experiment: Cytotoxicity against human M14 cells; method in brief: as §1
# [43] = tested on: KM12; experiment: Cytotoxicity against human KM12 cells; method in brief: as §1
# [44] = read-out: pLC50 (the source's name) (converted)
compound,measurement,setting,value
COc1cc(/C=C/c2cc(OC)c3c(CC=C(C)C)c[nH]c3c2)cc2c1O[C@]1(C)CC[C@@H](O)C(C)(C)[C@H]1C2,GI50,[1],209 nM
same,CC50,[1]; [44],> 100000 nM
same,TGI,[1]; read-out: pTGI (converted),851 nM
same,GI50,[2]; OVCAR-3,2820 nM
same,CC50,"[2]; OVCAR-3, read-out: pLC50 (the source's name) (converted)",38000 nM
same,TGI,"[2]; OVCAR-3, read-out: pTGI (converted)",12000 nM
same,GI50,[3],309 nM
same,CC50,[3]; [44],> 100000 nM
same,TGI,[3]; read-out: pTGI (converted),1380 nM
same,GI50,[4],776 nM
same,LC50,[4],67600 nM
same,TGI,[4]; read-out: pTGI (converted),7240 nM
same,GI50,[5],398 nM
same,LC50,[5],19100 nM
same,TGI,[5]; read-out: pTGI (converted),3720 nM
same,GI50,[6],324 nM
same,CC50,[6]; [44],> 100000 nM
same,TGI,[6]; read-out: pTGI (converted),5500 nM
same,GI50,[7],26.3 nM
same,LC50,[7],724 nM
same,TGI,[7]; read-out: pTGI (converted),105 nM
same,GI50,[8],331 nM
same,CC50,[8]; [44],11000 nM
same,TGI,[8]; read-out: pTGI (converted),1580 nM
same,GI50,[9],355 nM
same,CC50,[9]; [44],67600 nM
same,TGI,[9]; read-out: pTGI (converted),15500 nM
same,GI50,[10],269 nM
same,LC50,[10],30900 nM
same,TGI,[10]; read-out: pTGI (converted),2400 nM
same,GI50,[11],2690 nM
same,CC50,[11]; [44],32400 nM
same,TGI,[11]; read-out: pTGI (converted),9770 nM
same,GI50,[12],1740 nM
same,CC50,[12]; [44],> 100000 nM
same,TGI,[12]; read-out: pTGI (converted),17000 nM
same,GI50,[13],155 nM
same,CC50,[13]; [44],> 100000 nM
same,TGI,[13]; read-out: pTGI (converted),661 nM
same,GI50,[14]; OVCAR-8,3800 nM
same,CC50,"[14]; OVCAR-8, read-out: pLC50 (the source's name) (converted)",74100 nM
same,TGI,"[14]; OVCAR-8, read-out: pTGI (converted)",23400 nM
same,GI50,[15],832 nM
same,CC50,[15]; [44],> 100000 nM
same,TGI,[15]; read-out: pTGI (converted),6610 nM
same,GI50,[16]; OVCAR-5,1550 nM
same,CC50,"[16]; OVCAR-5, read-out: pLC50 (the source's name) (converted)",51300 nM
same,TGI,"[16]; OVCAR-5, read-out: pTGI (converted)",7240 nM
same,GI50,[17],2880 nM
same,CC50,[17]; [44],> 100000 nM
same,TGI,[17]; read-out: pTGI (converted),28800 nM
same,GI50,[18],372 nM
same,CC50,[18]; [44],17000 nM
same,TGI,[18]; read-out: pTGI (converted),2190 nM
same,GI50,[19],191 nM
same,CC50,[19]; [44],85100 nM
same,TGI,[19]; read-out: pTGI (converted),2450 nM
same,GI50,[20],107 nM
same,CC50,[20]; [44],2820 nM
same,TGI,[20]; read-out: pTGI (converted),708 nM
same,GI50,[21],646 nM
same,CC50,[21]; [44],26900 nM
same,TGI,[21]; read-out: pTGI (converted),3550 nM
same,GI50,[22]; UO-31,437 nM
same,LC50,[22]; UO-31,56200 nM
same,TGI,"[22]; UO-31, read-out: pTGI (converted)",6920 nM
same,GI50,[23],6310 nM
same,CC50,[23]; [44],> 100000 nM
same,TGI,[23]; read-out: pTGI (converted),39800 nM
same,GI50,[24],240 nM
same,LC50,[24],> 100000 nM
same,TGI,[24]; read-out: pTGI (converted),17400 nM
same,GI50,[25],138 nM
same,CC50,[25]; [44],5250 nM
same,TGI,[25]; read-out: pTGI (converted),603 nM
same,GI50,[26]; read-out: GI50,48 nM
same,GI50,[26]; read-out: pGI50 (converted),47.9 nM
same,CC50,[26]; [44],871 nM
same,TGI,[26]; read-out: pTGI (converted),219 nM
same,GI50,[27],50.1 nM
same,LC50 (concentration killing 50% of cells),[27],891 nM
same,TGI,[27]; read-out: pTGI (converted),302 nM
same,GI50,[28],50.1 nM
same,CC50,[28]; [44],2510 nM
same,TGI,[28]; read-out: pTGI (converted),309 nM
same,GI50,[29],75.9 nM
same,CC50,[29]; [44],12900 nM
same,TGI,[29]; read-out: pTGI (converted),2290 nM
same,GI50,[30],1120 nM
same,CC50,[30]; [44],91200 nM
same,TGI,[30]; read-out: pTGI (converted),14500 nM
same,GI50,[31],1260 nM
same,LC50 (concentration killing 50% of cells),[31],49000 nM
same,TGI,[31]; read-out: pTGI (converted),15100 nM
same,GI50,[32]; UACC-257,2090 nM
same,CC50,"[32]; UACC-257, read-out: pLC50 (the source's name) (converted)",49000 nM
same,TGI,"[32]; UACC-257, read-out: pTGI (converted)",12900 nM
same,GI50,[33],89.1 nM
same,CC50,[33]; [44],75900 nM
same,TGI,[33]; read-out: pTGI (converted),2690 nM
same,GI50,[34],2510 nM
same,CC50,[34]; [44],53700 nM
same,TGI,[34]; read-out: pTGI (converted),15800 nM
same,GI50,[35],195 nM
same,LC50,[35],10500 nM
same,TGI,[35]; read-out: pTGI (converted),1100 nM
same,GI50,[36],263 nM
same,CC50,[36]; [44],1480 nM
same,TGI,[36]; read-out: pTGI (converted),676 nM
same,GI50,[37],398 nM
same,CC50,[37]; [44],28200 nM
same,TGI,[37]; read-out: pTGI (converted),4170 nM
same,GI50,[38],646 nM
same,CC50,[38]; [44],74100 nM
same,TGI,[38]; read-out: pTGI (converted),9120 nM
same,GI50,[39]; UACC-62,229 nM
same,CC50,"[39]; UACC-62, read-out: pLC50 (the source's name) (converted)",9120 nM
same,TGI,"[39]; UACC-62, read-out: pTGI (converted)",661 nM
same,GI50,[40],2040 nM
same,LC50 (50% lethal concentration),[40],46800 nM
same,TGI,[40]; read-out: pTGI (converted),15100 nM
same,GI50,[41],2510 nM
same,LC50,[41],52500 nM
same,TGI,[41]; read-out: pTGI (converted),19100 nM
same,GI50,[42],525 nM
same,CC50,[42]; [44],46800 nM
same,TGI,[42]; read-out: pTGI (converted),2820 nM
same,GI50,[43],355 nM
same,CC50,[43]; [44],7940 nM
same,TGI,[43]; read-out: pTGI (converted),1700 nM
